{"data": "Measurements from different studies", "target": "Serine/threonine-protein kinase BRSK1 (BRSK1, Homo sapiens, UniProt Q8TDC3)", "Residues used in one study (Q8TDC3 1-778)": "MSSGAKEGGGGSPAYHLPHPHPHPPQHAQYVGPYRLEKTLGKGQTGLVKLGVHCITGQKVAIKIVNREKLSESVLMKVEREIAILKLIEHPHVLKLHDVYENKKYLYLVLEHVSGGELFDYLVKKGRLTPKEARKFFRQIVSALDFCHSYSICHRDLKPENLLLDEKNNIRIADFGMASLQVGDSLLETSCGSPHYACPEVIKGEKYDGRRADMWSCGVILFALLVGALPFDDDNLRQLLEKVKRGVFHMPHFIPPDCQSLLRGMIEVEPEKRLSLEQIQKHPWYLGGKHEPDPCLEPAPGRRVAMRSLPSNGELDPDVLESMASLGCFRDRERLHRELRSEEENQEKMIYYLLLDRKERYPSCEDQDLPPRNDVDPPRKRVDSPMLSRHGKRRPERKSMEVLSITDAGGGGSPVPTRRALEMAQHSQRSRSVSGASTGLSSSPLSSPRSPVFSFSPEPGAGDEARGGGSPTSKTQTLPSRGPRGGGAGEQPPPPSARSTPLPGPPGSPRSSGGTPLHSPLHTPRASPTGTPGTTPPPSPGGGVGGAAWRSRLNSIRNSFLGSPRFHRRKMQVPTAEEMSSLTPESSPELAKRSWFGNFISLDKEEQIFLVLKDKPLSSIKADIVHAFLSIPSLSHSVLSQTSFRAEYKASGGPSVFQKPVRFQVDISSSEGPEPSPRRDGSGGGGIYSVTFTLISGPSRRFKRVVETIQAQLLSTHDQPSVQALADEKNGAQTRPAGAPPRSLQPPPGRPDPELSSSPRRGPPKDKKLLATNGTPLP"}
{"SMILES": "Cn1c(=O)n(-c2ccc(C(C)(C)C#N)cc2)c2c3cc(-c4cnc5ccccc5c4)ccc3ncc21", "observed": "enzyme activity", "mode": "inhibitor", "tested at": "10 µM", "quantity": "remaining activity", "result": "85%"}
{"SMILES": "C[C@H](c1ccnc(Nc2nc3ccc(-c4cc(N(C)C)ncn4)cc3[nH]2)c1)N1CCN(C(=O)CC(F)(F)F)CC1", "observed": "cell-free assay", "technique": "competition with immobilised ligand", "tested at": "0.1 µM", "quantity": "remaining binding", "result": "100%"}
{"SMILES": "CC(C)(O)[C@H]1CC[C@H](Nc2ccc3ncc(-c4cccc(C(F)(F)F)c4)n3n2)CC1", "observed": "enzyme activity", "mode": "inhibitor", "tested at": "1 µM", "quantity": "remaining activity", "result": "98.1%"}
{"SMILES": "NS(=O)(=O)c1cc(NC(=O)Cc2ccccc2)ccc1Oc1cccc(Cl)c1", "observed": "cell-free assay", "technique": "competition with immobilised ligand", "tested at": "1 µM", "quantity": "remaining binding", "result": "91%"}
{"SMILES": "Nc1nc(Nc2ccc(S(N)(=O)=O)cc2)nn1C(=O)c1c(F)cccc1F", "observed": "cell-free assay", "tested at": "0.5 µM", "quantity": "remaining signal", "result": "49.2%"}
{"SMILES": "Cc1ccc(C(=O)Nc2ccc(CN3CCN(C)CC3)c(C(F)(F)F)c2)cc1C#Cc1cnc2cccnn12", "observed": "enzyme activity", "mode": "inhibitor", "tested at": "23.5 nM", "quantity": "remaining activity", "result": "83%"}
{"SMILES": "CN([C@@H]1CCc2c(CC(=O)O)c3ccccc3n2C1)S(=O)(=O)c1ccc(F)cc1", "observed": "cell-free assay", "technique": "competition with immobilised ligand", "tested at": "1 µM", "quantity": "remaining binding", "result": "100%"}
{"SMILES": "COc1cc2ncnc(Nc3ccc(Oc4ccccc4)c(C)c3C)c2cc1OC", "observed": "enzyme activity", "mode": "inhibitor", "tested at": "1 µM", "quantity": "inhibition", "result": "0%"}
{"SMILES": "CC(=O)N1CCC(c2ccc(C(=O)NC(=N)N)cc2C(F)(F)F)CC1", "observed": "cell-free assay", "technique": "competition with immobilised ligand", "tested at": "1 µM", "quantity": "remaining binding", "result": "87%"}
{"SMILES": "CNC(=O)c1cc(Oc2ccc(NC(=O)Nc3ccc(Cl)c(C(F)(F)F)c3)cc2)ccn1", "observed": "enzyme activity", "mode": "inhibitor", "tested at": "10 µM", "quantity": "inhibition", "result": "20%"}
{"SMILES": "COc1cc(Cl)c(C(=O)N[C@@H](CN[C@H]2CC[C@@H](N)CC2)Cc2ccc(C#N)cc2)cc1-c1ccc(CN[C@H](C)c2ccc(C)cc2)o1", "observed": "enzyme activity", "mode": "inhibitor", "tested at": "1 µM", "quantity": "remaining activity", "result": "100%"}
{"SMILES": "FC(F)(F)Oc1cccc(-c2cnc3ccc(-c4ccncc4)nn23)c1", "observed": "enzyme activity", "mode": "inhibitor", "technique": "radiometric", "tested at": "5 µM", "quantity": "activity vs control", "result": "82%"}
{"SMILES": "O=C(N1CCS(=O)(=O)CC1)N1C[C@H](c2ccc(OC(F)(F)F)cc2)C[C@H](c2nc(C3CC3)no2)C1", "observed": "cell-free assay", "technique": "competition with immobilised ligand", "tested at": "1 µM", "quantity": "remaining binding", "result": "100%"}
{"SMILES": "CC(C)(C)c1nc2c(s1)c1nc(N)ncc1c1ccc(NS(=O)(=O)c3c(F)cccc3F)c(F)c12", "observed": "enzyme activity", "mode": "inhibitor", "technique": "radiometric", "tested at": "1 µM", "quantity": "remaining activity", "result": "102%"}
{"SMILES": "O=C(Nc1cnn(-c2csc(C(=O)NC3COC3)c2)c1)Nc1c(F)cccc1Cl", "observed": "enzyme activity", "mode": "inhibitor", "tested at": "5 µM", "quantity": "remaining activity", "result": "99.4%"}
{"SMILES": "Cc1ccc(Nc2nccc(N(C)c3ccc4c(C)n(C)nc4c3)n2)cc1S(N)(=O)=O", "observed": "enzyme activity", "mode": "inhibitor", "tested at": "0.3 µM", "quantity": "inhibition", "result": "18%"}
{"SMILES": "CCCOc1ccc(OC)c(F)c1C(=O)c1ccc(C(=O)N[C@@H]2CNC[C@H]2NC(=O)c2ccc3[nH]ncc3c2)cc1", "observed": "enzyme activity", "mode": "inhibitor", "tested at": "10 µM", "quantity": "remaining activity", "result": "40%"}
{"SMILES": "CN(C)C(=O)Cn1cc(-c2nc(C3(c4ccc(-c5cnc(N)nc5)cc4)CC3)no2)cn1", "observed": "cell-free assay", "technique": "competition with immobilised ligand", "tested at": "1 µM", "quantity": "remaining binding", "result": "93%"}
{"SMILES": "FC(F)c1nc2ccccc2n1-c1nc(N2CCOCC2)nc(N2CCOCC2)n1", "observed": "enzyme activity", "mode": "inhibitor", "tested at": "10 µM", "quantity": "remaining activity", "result": "161%"}
{"SMILES": "CCN(CC)c1ccc(C2=NNC(=O)CC2C)cc1[N+](=O)[O-] (stereo not drawn)", "observed": "enzyme activity", "mode": "inhibitor", "tested at": "10 µM", "quantity": "remaining activity", "result": "131%"}
{"SMILES": "Cc1cc(NC(=O)c2cccc3cc(-c4cccc5[nH]nc(N)c45)ccc23)ccc1F", "observed": "enzyme activity", "mode": "inhibitor", "tested at": "0.1 µM", "quantity": "activity vs control", "result": "123%"}
{"SMILES": "Cc1cc(C)c(-n2ccn3nc(-c4cccnc4)cc23)cc1NC(=O)c1cc(C#N)cc(S(F)(F)(F)(F)F)c1", "observed": "cell-free assay", "technique": "competition with immobilised ligand", "tested at": "0.1 µM", "quantity": "remaining binding", "result": "84%"}
{"SMILES": "CCCS(=O)(=O)Nc1ccc(F)c(C(=O)c2c[nH]c3ncc(-c4ccc(Cl)cc4)cc23)c1F", "observed": "enzyme activity", "mode": "inhibitor", "tested at": "1 µM", "quantity": "inhibition", "result": "< 10%"}
{"SMILES": "CCN(CC)CCNC(=O)c1c(C)[nH]c(/C=C2\\C(=O)Nc3ccc(F)cc32)c1C", "observed": "enzyme activity", "mode": "inhibitor", "tested at": "10 µM", "quantity": "inhibition", "result": "82%"}
{"SMILES": "CNc1cccc2cc(C(=O)Nc3ccc(C(=O)O)cc3)c(=O)[nH]c12", "observed": "enzyme activity", "mode": "inhibitor", "tested at": "10 µM", "quantity": "inhibition", "result": "2.7%"}
{"SMILES": "Cc1nc(Cc2cccc(C(F)(F)F)c2)sc1-c1ccc(C(N)=O)nc1", "observed": "cell-free assay", "technique": "competition with immobilised ligand", "tested at": "1 µM", "quantity": "remaining binding", "result": "100%"}
{"SMILES": "N#CCCc1ccc2c(c1)-c1[nH]c3ccc([N+](=O)[O-])cc3c1CC(=O)N2", "observed": "cell-free assay", "tested at": "0.5 µM", "quantity": "remaining signal", "result": "46.8%"}
